Assay results: ChEMBL document CHEMBL2434864, “Synthesis and biological evaluation of phenyl substituted polyoxygenated xanthone derivatives as anti-hepatoma agents” (Eur J Med Chem, 2013)
pIC50: −log10 of the molar value.

Key:
[1] = Cytotoxicity against human QGY7703 cells after 48 hrs by CCK-8 assay; type: functional, cell-based; conditions: QGY-7703, 48 h
Method in brief: (§1)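 Cells grown at 37 °C, 5% CO2 in medium with 10% FBS and penicillin/streptomycin: HepG-2 in MEM; QGY-7703, SMMC-7721 and QSG-7701 in 1640 medium. Seeded at 2×10^5 cells/well for 24 h, then exposed to varying compound concentrations or 1% DMSO vehicle for 48 h. CCK-8 added for 3 h more, absorbance read at 450 nm.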

[2] = Cytotoxicity against human QSG7701 cells after 48 hrs by CCK-8 assay; type: cell-based; conditions: QSG7701, 48 h; method in brief: as §1
HepG2 = experiment: Cytotoxicity against human HepG2 cells after 48 hrs by CCK-8 assay; type: functional, cell-based; conditions: HepG2, 48 h; method in brief: as §1
SMMC-7721 = experiment: Cytotoxicity against human SMMC7721 cells after 48 hrs by CCK-8 assay; type: functional, cell-based; conditions: SMMC-7721, 48 h; method in brief: as §1
[3] = Growth inhibition of human QGY7703 cells at 10 uM after 48 hrs by CCK-8 assay relative to control; type: functional; conditions: QGY-7703, 48 h, read-out: GI
Method in brief: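 QGY-7703 cells were kept in 1640 medium with 10% FBS and penicillin/streptomycin at 37 °C, 5% CO2, then seeded at 2×10^5 cells/well for 24 h. They were treated once at 10 μM for 48 h, followed by CCK-8 for 3 h and A450. Values are percentage inhibition relative to untreated control cells.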

QGY-7703 [4] = experiment: Induction of apoptosis in human QGY7703 cells assessed as late apoptotic cells at 3.75 uM after 48 hrs by Annexin V-FITC/propidium iodide staining-based flow cytometric analysis (reference value: 4.25%); type: functional
Method in brief: (§2)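 QGY-7703 cells were seeded at 5×10^5 cells/mL for 24 h, then given 3.75, 7.5, 15 or 30 μM, or DMSO control, for 48 h. Floating and trypsinized adherent cells were pooled, washed twice in cold PBS and resuspended in binding buffer. They were stained with annexin V-FITC/PI for 15 min at room temperature in the dark and analysed by flow cytometry. Mean ± SD of three independent experiments.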

QGY-7703 [5] = experiment: Induction of apoptosis in human QGY7703 cells assessed as early apoptotic cells at 3.75 uM after 48 hrs by Annexin V-FITC/propidium iodide staining-based flow cytometric analysis (reference value: 2.63%); type: functional; method in brief: as §2
QGY-7703 [6] = experiment: Induction of apoptosis in human QGY7703 cells assessed as late apoptotic cells at 30 uM after 48 hrs by Annexin V-FITC/propidium iodide staining-based flow cytometric analysis (reference value: 4.25%); type: functional; method in brief: as §2
QGY-7703 [7] = experiment: Induction of apoptosis in human QGY7703 cells assessed as early apoptotic cells at 15 uM after 48 hrs by Annexin V-FITC/propidium iodide staining-based flow cytometric analysis (reference value: 2.63%); type: functional; method in brief: as §2
QGY-7703 [8] = experiment: Induction of apoptosis in human QGY7703 cells assessed as early apoptotic cells at 7.5 uM after 48 hrs by Annexin V-FITC/propidium iodide staining-based flow cytometric analysis (reference value: 2.63%); type: functional; method in brief: as §2
QGY-7703 [9] = experiment: Induction of apoptosis in human QGY7703 cells assessed as late apoptotic cells at 7.5 uM after 48 hrs by Annexin V-FITC/propidium iodide staining-based flow cytometric analysis (reference value: 4.25%); type: functional; method in brief: as §2
QGY-7703 [10] = experiment: Induction of apoptosis in human QGY7703 cells assessed as early apoptotic cells at 30 uM after 48 hrs by Annexin V-FITC/propidium iodide staining-based flow cytometric analysis (reference value: 2.63%); type: functional; method in brief: as §2
QGY-7703 [11] = experiment: Induction of apoptosis in human QGY7703 cells assessed as late apoptotic cells at 15 uM after 48 hrs by Annexin V-FITC/propidium iodide staining-based flow cytometric analysis (reference value: 4.25%); type: functional; method in brief: as §2

Compound	pIC50 [1]	pIC50 [2]	pIC50 (HepG2)	pIC50 (SMMC-7721)	inhibition of growth at 10 µM [3]	also measured
O=c1[nH]cc(F)c(=O)[nH]1 [FLUOROURACIL]	4.81	6.22	4.90	4.84		
COc1ccc2c(=O)c3c(OC)cc(OC)c(-c4ccccc4)c3oc2c1OC	5.20	< 4.00	4.72	5.12	66.5%	Activity (QGY-7703 [4]): 4.6%; Activity (QGY-7703 [5]): 2.61%; Activity (QGY-7703 [6]): 23.27%; Activity (QGY-7703 [7]): 10.58%; Activity (QGY-7703 [8]): 8.63%; Activity (QGY-7703 [9]): 12.12%; Activity (QGY-7703 [10]): 15.81%; Activity (QGY-7703 [11]): 18.82%
COc1cc(OC)c2c(=O)c3ccc(OC)c(OC)c3oc2c1					14.1%	
COc1cccc(-c2c(OC)cc(OC)c3c(=O)c4ccc(OC)c(OC)c4oc23)c1	4.92	4.32	4.54	4.98	55.2%	
COc1ccc2c(=O)c3c(OC)cc(OC)c(-c4ccc(C(F)(F)F)cc4)c3oc2c1OC					5.23%	
COc1ccc2c(=O)c3c(OC)cc(OC)c(-c4cc(F)ccc4F)c3oc2c1OC					17.4%	
COc1ccc2c(=O)c3c(OC)cc(OC)c(-c4ccc(C(C)(C)C)cc4)c3oc2c1OC	4.48	< 4.00	4.41	4.74	56.3%	
COc1ccc2c(=O)c3c(OC)cc(OC)c(-c4cccc(C#N)c4)c3oc2c1OC					-4.17%	
COC(=O)c1ccc(-c2c(OC)cc(OC)c3c(=O)c4ccc(OC)c(OC)c4oc23)cc1					-5.48%	
COc1ccc2c(=O)c3c(OC)cc(OC)c(-c4cccc(C(F)(F)F)c4)c3oc2c1OC					30%	
COc1ccc2c(=O)c3c(OC)cc(OC)c(-c4cccc(C=O)c4)c3oc2c1OC					13%	
COc1ccc2c(=O)c3c(OC)cc(OC)c(-c4ccc(OC(F)(F)F)cc4)c3oc2c1OC					0.53%	
COc1ccc2c(=O)c3c(OC)cc(OC)c(-c4cccc(F)c4)c3oc2c1OC					35.2%	
COc1ccc2c(=O)c3c(OC)cc(OC)c(-c4ccccc4F)c3oc2c1OC	4.40	4.68	4.31	4.57	52.4%	
COc1ccc2c(=O)c3c(OC)cc(OC)c(-c4cc(F)cc(F)c4)c3oc2c1OC					11.2%	
COc1ccc2c(=O)c3c(OC)cc(OC)c(-c4ccc(F)c(F)c4)c3oc2c1OC					5.85%	
COc1ccc2c(=O)c3c(OC)cc(OC)c(-c4cc(C)ccc4C)c3oc2c1OC	4.61	4.04	4.54	4.77	54.3%	
COc1ccc2c(=O)c3c(OC)cc(OC)c(-c4ccc(F)cc4)c3oc2c1OC					13.9%	
COc1ccc2c(=O)c3c(OC)cc(OC)c(-c4ccc(C=O)cc4)c3oc2c1OC					19.7%	
COc1ccc2c(=O)c3c(OC)cc(OC)c(-c4ccc(S(C)(=O)=O)cc4)c3oc2c1OC					1.59%	
CCc1ccc(-c2c(OC)cc(OC)c3c(=O)c4ccc(OC)c(OC)c4oc23)cc1	4.65	4.16	4.55	4.79	77.1%	
COc1cc(OC)cc(-c2c(OC)cc(OC)c3c(=O)c4ccc(OC)c(OC)c4oc23)c1	4.50	4.48	4.35	4.50	58%	
COc1ccc2c(=O)c3c(OC)cc(OC)c(-c4cc(C(F)(F)F)cc(C(F)(F)F)c4)c3oc2c1OC					14.2%	
COc1ccc2c(=O)c3c(OC)cc(OC)c(-c4ccc(C)cc4)c3oc2c1OC	4.85	4.18	4.61	5.50	68.1%	
COc1ccc2c(=O)c3c(OC)cc(OC)c(-c4ccc(C(C)=O)cc4)c3oc2c1OC					13.2%	
COc1ccc2c(=O)c3c(OC)cc(OC)c(-c4ccc(C(C)C)cc4)c3oc2c1OC	4.58	< 4.00	4.49	4.70	52.7%	
COc1ccc2c(=O)c3c(OC)cc(OC)c(-c4ccc(C#N)cc4)c3oc2c1OC					-1.84%	
COc1ccc2c(=O)c3c(OC)cc(OC)c(-c4ccccc4OC(F)(F)F)c3oc2c1OC					33%	
COc1ccc2c(=O)c3c(OC)cc(OC)c(-c4cccc(C)c4)c3oc2c1OC	4.88	< 4.00	5.30	4.83	51.4%	
COc1ccc2c(=O)c3c(OC)cc(OC)c(-c4cccnc4)c3oc2c1OC					18%	
